Reference: ChEMBL document CHEMBL1145060, “Synthesis and evaluation of pharmacological properties of novel annelated 2,3-benzodiazepine derivatives” (2003)

How the values were obtained:
[1] = Anticonvulsant activity against Audiogenic seizures in DBA/2 mice was observed in tonic phase after intraperitoneal injection; format: functional; conditions: Mus musculus, ip
Method in brief: (§1)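 Compound given intraperitoneally to DBA/2 mice 30 min before audiogenic seizure testing; clonic and tonic phases scored. ED50 (μmol/kg) with 95% confidence limits calculated by Litchfield and Wilcoxon.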

[2] = Anticonvulsant activity against in MES was observed in mice after intraperitoneal injection; format: functional; conditions: Mus musculus, ip
Method in brief: (§2)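 Swiss mice dosed ip 45 min before seizure induction by maximal electroshock (MES) or pentylenetetrazole (PTZ). ED50 (μmol/kg) with 95% confidence limits by Litchfield and Wilcoxon method.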

[3] = Anticonvulsant activity against Audiogenic seizures in DBA/2 mice was observed in clonic phase after intraperitoneal injection; format: functional; conditions: Mus musculus, ip; method in brief: as §1
[4] = Anticonvulsant activity against PTZ induced seizures was observed in mice after intraperitoneal injection; format: functional; conditions: Mus musculus, ip; method in brief: as §2
[5] = Anticonvulsant activity against AMPA-induced seizures in DBA/2 mice was observed in clonic phase after intraperitoneal injection; format: functional, Mus musculus
Method in brief: (§3)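 DBA/2 mice given compound intraperitoneally, then challenged with AMPA to induce seizures; clonic and tonic phases scored separately. ED50 (μmol/kg) with 95% confidence limits by Litchfield and Wilcoxon method.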

[6] = Anticonvulsant activity against Audiogenic seizures in DBA/2 mice was observed in clonic phase after pretreatment with Aniracetam; format: functional; conditions: Mus musculus
Method in brief: (§4)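 Audiogenic seizure test in DBA/2 mice, clonic and tonic phases; aniracetam 50 nmol given icv 60 min before testing, together with ip compound. ED50 with 95% confidence limits by Litchfield and Wilcoxon method.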

[7] = Anticonvulsant activity against Audiogenic seizures in DBA/2 mice was observed in tonic phase after pretreatment with Aniracetam; format: functional; conditions: Mus musculus; method in brief: as §4
[8] = Anticonvulsant activity against AMPA-induced seizures in DBA/2 mice was observed in tonic phase after intraperitoneal injection; format: functional; conditions: Mus musculus, ip; method in brief: as §3
[9] = Mus musculus, ip, read-out: ED50

Row | SMILES | ED50 [1] | ED50 [2] | ED50 [3] | ED50 [4] | ED50 [5, 9] | ED50 [6] | ED50 [7] | ED50 [5] | ED50 [8]
1 | COc1cc2c(cc1OC)C(c1ccccc1)=Nn1c(n[nH]c(=O)c1=O)C2 | 17.9 µmol/kg | 36.6 µmol/kg | 33.6 µmol/kg | 57.6 µmol/kg | – | – | – | – | –
2 | COc1cc2c(cc1OC)C(c1ccc([N+](=O)[O-])cc1)=Nn1c(n[nH]c(=O)c1=O)C2 | 25.7 µmol/kg | – | 60 µmol/kg | – | – | – | – | – | –
3 | CC(=O)N1N=C(c2ccc(N)cc2)c2cc3c(cc2C[C@H]1C)OCO3 [TALAMPANEL] | 9.7 µmol/kg | 28.8 µmol/kg | – | 56.3 µmol/kg | 44.2 µmol/kg | – | – | – | –
4 | COc1cc2c(cc1OC)C(c1ccc(Cl)cc1)=Nn1c(n[nH]c(=O)c1=O)C2 | 33 µmol/kg | – | 37.4 µmol/kg | – | – | – | – | – | –
5 | COc1cc2c(cc1OC)C(c1ccc(Cl)cc1)=Nn1c(O)nnc1C2 | 14.1 µmol/kg | – | 28.8 µmol/kg | 33.1 µmol/kg | 46.8 µmol/kg | 87.8 µmol/kg | 71.8 µmol/kg | 46.8 µM/kg | –
6 | COc1cc2c(cc1OC)C(c1ccc(N)cc1)=NNC(=O)C2 | – | – | 15 µmol/kg | – | – | – | 56.2 µmol/kg | – | 25 µmol/kg
7 | COc1cc2c(cc1OC)C(c1ccc(Br)cc1)=Nn1c(n[nH]c(=O)c1=O)C2 | 54.6 µmol/kg | – | 76.6 µmol/kg | – | – | – | – | – | –
8 | COc1cc2c(cc1OC)C(c1ccc(F)cc1)=Nn1c(n[nH]c(=O)c1=O)C2 | 28 µmol/kg | 37.8 µmol/kg | 39.2 µmol/kg | 63.2 µmol/kg | – | – | – | – | –
9 | COc1cc2c(cc1OC)C(c1ccc(N)cc1)=Nn1c(n[nH]c(=O)c1=O)C2 | 52.8 µmol/kg | – | 59.3 µmol/kg | – | – | – | – | – | –
10 | COc1cc2c(cc1OC)C(c1cccc([N+](=O)[O-])c1)=Nn1c(n[nH]c(=O)c1=O)C2 | 88.9 µmol/kg | – | > 120 µmol/kg | – | – | – | – | – | –
11 | CC1=NN=C(c2ccc(N)cc2)c2cc3c(cc2C1)OCO3 [GYKI-52466] | – | – | – | – | 57.5 µmol/kg | – | 100 µmol/kg | – | –
12 | COc1cc2c(cc1OC)C(c1cccc(N)c1)=Nn1c(n[nH]c(=O)c1=O)C2 | 57.7 µmol/kg | – | 74.5 µmol/kg | – | – | – | – | – | –
13 | COc1cc2c(cc1OC)C(c1ccc(Br)cc1)=Nn1c(O)nnc1C2 | 1.34 µmol/kg | 5.93 µmol/kg | 3.65 µmol/kg | 13.8 µmol/kg | 17.7 µmol/kg | 18.6 µmol/kg | 7.87 µmol/kg | 17.7 µM/kg | –
